For assay [1], the system named is HCT116 cells. In words: FACS cell cycle analysis in HCT116 cells. The assay is classed as cell-based, human. The settings on record: 48 h, 500 nM compound.
Assay [2] relates to Jurkat cells. The assay can be described thus: Anti-proliferative activity in Jurkat cells. The assay is classed as cell-based. The settings on record: Homo sapiens, read-out: IC50 (cytotoxic, anti-proliferative activity).
Assay [3] has as its system panel of 468 human wild-type and mutant kinases. The assay can be described thus: KINOMEscan kinase profiling, panel of 468 kinases. The assay is classed as binding. The note with it: KINOMEscan at 1 μM compound concentration.
Assay [4] addresses LRRK2 (Homo sapiens, UniProt Q5S007). The assay can be described thus: Biochemical assay LRRK2.
Assay [5] addresses BRD4 (Homo sapiens, UniProt O60885). The assay can be described thus: Biochemical assay BRD4.
Assay [6] concerns the target T1, recombinant purified Aurora A protein (Homo sapiens, UniProt O14965).
T1 sequence (O14965 1-403): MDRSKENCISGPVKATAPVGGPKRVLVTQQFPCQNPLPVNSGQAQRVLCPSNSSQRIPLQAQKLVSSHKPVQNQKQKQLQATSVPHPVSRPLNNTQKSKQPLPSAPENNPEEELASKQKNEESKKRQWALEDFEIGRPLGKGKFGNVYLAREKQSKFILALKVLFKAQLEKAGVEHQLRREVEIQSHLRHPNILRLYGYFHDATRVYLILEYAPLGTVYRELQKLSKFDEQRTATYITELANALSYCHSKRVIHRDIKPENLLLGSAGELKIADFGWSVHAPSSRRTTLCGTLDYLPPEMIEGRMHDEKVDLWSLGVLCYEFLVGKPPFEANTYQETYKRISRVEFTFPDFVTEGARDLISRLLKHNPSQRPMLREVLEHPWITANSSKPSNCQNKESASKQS
The assay can be described thus: LC-MS/MS covalent labeling of recombinant Aurora A. The assay is classed as binding. The settings on record: compound at 10 fold excess with recombinant purified Aurora A.

In assay [7] the test system is HEK293. In words: Cell Titer Glo cell viability assay HEK293. The settings on record: Homo sapiens, HEK293, 72 h, read-out: HEK293 IC50. The format is cell-based. The essentials:
(§1)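 Cells from a human cancer line panel were treated with the test compound across a dose-response series.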
A general note: ATP-based viability assays read luminescence as a measure of living cells.

Assay [8] has as its system PC3. In words: Cell Titer Glo cell viability assay PC3. The format is cell-based. The settings on record: Homo sapiens, PC-3, 72 h, read-out: PC3 IC50. In outline: as §1
The target in assay [9] is ABL1 Y253F (Homo sapiens, UniProt P00519, Y253F). The assay can be described thus: Biochemical kinase assay ABL1 Y253F.
Assay [10] concerns HCT116. In words: Cell Titer Glo cell viability assay HCT116. The settings on record: Homo sapiens, HCT-116, 72 h, read-out: HCT116 IC50. The format is cell-based. In outline: as §1

Structures are written as SMILES. Bounds are passed on as bounds.

LRRK2, sequence (Q5S007 whole entry, species assumed): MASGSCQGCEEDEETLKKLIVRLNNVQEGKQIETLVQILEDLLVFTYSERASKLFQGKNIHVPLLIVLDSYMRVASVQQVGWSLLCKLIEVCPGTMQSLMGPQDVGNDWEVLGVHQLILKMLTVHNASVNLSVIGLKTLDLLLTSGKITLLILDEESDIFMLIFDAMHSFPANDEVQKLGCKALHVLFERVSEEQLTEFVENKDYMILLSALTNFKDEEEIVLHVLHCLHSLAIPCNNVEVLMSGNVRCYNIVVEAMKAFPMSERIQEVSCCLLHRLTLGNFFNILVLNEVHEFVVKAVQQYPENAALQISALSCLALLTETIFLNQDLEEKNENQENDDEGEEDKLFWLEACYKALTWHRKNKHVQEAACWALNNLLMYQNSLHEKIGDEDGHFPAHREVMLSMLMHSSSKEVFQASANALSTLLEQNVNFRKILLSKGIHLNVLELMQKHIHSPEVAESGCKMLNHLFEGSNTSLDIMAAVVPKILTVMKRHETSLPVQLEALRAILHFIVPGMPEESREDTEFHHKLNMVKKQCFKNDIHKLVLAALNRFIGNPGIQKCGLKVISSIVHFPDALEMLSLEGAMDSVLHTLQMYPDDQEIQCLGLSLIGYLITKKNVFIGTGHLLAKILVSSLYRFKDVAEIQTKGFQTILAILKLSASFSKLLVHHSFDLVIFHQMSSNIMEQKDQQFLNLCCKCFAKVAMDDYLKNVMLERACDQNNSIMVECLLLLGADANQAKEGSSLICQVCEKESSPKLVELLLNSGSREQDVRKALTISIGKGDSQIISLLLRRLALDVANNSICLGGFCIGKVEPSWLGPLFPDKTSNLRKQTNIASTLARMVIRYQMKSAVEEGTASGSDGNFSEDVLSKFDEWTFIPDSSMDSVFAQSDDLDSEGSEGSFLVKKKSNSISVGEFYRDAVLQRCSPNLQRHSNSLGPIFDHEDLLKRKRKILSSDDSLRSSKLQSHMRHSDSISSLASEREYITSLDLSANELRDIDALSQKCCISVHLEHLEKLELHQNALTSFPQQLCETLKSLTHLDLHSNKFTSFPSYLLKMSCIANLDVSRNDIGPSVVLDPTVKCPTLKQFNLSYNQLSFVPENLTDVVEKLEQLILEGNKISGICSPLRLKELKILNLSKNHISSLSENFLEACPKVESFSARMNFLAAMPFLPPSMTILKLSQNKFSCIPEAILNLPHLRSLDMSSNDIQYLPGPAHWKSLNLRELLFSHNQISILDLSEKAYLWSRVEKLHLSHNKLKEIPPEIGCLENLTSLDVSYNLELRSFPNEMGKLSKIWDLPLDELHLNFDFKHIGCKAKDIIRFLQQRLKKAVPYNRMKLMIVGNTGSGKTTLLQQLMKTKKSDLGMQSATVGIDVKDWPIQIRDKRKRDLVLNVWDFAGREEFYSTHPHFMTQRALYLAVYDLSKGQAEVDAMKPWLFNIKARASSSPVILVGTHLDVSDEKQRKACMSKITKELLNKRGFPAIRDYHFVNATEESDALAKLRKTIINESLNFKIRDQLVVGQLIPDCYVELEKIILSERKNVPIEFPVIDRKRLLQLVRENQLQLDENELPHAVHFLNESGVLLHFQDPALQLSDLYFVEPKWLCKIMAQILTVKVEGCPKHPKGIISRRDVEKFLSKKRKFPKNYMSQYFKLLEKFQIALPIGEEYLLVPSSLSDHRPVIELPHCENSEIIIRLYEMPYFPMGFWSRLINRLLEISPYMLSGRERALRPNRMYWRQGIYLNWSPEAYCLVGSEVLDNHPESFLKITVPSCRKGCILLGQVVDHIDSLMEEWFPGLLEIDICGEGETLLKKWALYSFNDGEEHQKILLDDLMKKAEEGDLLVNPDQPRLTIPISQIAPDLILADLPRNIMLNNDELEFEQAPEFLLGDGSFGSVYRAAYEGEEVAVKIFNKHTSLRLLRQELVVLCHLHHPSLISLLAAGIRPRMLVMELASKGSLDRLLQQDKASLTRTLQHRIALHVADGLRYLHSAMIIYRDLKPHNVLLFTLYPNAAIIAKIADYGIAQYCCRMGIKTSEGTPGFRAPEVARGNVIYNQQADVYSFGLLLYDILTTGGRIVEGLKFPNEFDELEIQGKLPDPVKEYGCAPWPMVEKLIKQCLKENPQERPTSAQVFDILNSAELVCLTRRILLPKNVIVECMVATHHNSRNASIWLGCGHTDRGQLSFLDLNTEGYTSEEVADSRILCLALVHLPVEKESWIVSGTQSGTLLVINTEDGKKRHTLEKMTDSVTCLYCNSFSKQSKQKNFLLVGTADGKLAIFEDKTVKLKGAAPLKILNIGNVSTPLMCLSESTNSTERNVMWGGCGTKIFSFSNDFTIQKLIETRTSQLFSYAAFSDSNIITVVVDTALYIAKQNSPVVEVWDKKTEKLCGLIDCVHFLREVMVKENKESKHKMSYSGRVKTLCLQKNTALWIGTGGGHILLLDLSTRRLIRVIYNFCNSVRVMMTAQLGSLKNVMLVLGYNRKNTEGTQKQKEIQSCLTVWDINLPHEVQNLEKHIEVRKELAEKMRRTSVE

For `CCOC(=O)c1[nH]cc2c1NC1=C(C(=O)CCC1)[C@H]2c1cccc(Oc2nc3ccccc3[nH]2)c1` [SAR156497, reference compound], the “effect on cell cycle (FACS)” value in [1] was “failed cytokinesis and accumulation of cells that contain 4N DNA (polyploidy)”.
With `C=CC(=O)Nc1ccc(C(=O)Nc2ccc(Nc3ncc4c(n3)N(C)c3ccc(C)cc3C(=O)N4C)cc2)cc1` [compound 1], the IC50 (usually the midpoint of a concentration-inhibition curve) came to 370 nM in [2], 250 ± 48 nM in assay [7] and 990 ± 1500 nM in assay [8]. In addition, the kinome-wide selectivity entry in assay [3] was “exclusively on-target activity”. In addition, the “activity against LRRK2” value in assay [4] was “inactive”. In addition, in assay [5], the “activity against BRD4” value was “inactive”. Also, the “labeling of Aurora A by LC-MS/MS” value in [6] was “no labeling”. Moreover, in [1], the “effect on cell cycle (FACS)” value was “failed cytokinesis and accumulation of cells that contain 4N DNA (polyploidy)”.
On to `CCC(=O)Nc1ccc(C(=O)Nc2ccc(Nc3ncc4c(n3)N(C)c3ccc(C)cc3C(=O)N4C)cc2)cc1` [compound 2], for which the 50% inhibitory concentration (IC50) in assay [9] was more than 10000 nM; in [10] it was approximately 100 nM; in [7] it was approximately 100 nM; in assay [8] it was approximately 100 nM. Besides, the “activity against LRRK2” value in assay [4] is “inactive”. Moreover, the “activity against BRD4” value in assay [5] was “inactive”.
